“Also recorded” adds a separate entry of the source.
Assays:
PEP = PEP (Mus musculus, UniProt Q9QUR6); assay: PEP selectivity assay; assay type: biochemical; conditions: 20 μM inhibitor; >20% reduction in PEP activity = cross-reactive
PREPL [1] = target: T1, PREPL (Mus musculus, UniProt Q8C167); assay: MUGB; assay type: biochemical
PREPL [2] = target: T1, PREPL; assay: gel-based ABPP IC50 determination with recombinant PREPL and FP-Rh; assay type: biochemical
[3] = in vivo distribution of PREPL inhibitor to brain by LC-MS/MS; conditions: mouse, 1 mg/kg intraperitoneal, 30 minutes, brain extract, MRM
PREPL [4] = target: T1, PREPL; assay: in situ ABPP assay in PREPL-transfected Neuro2A cells; assay type: cell-based; conditions: 50 μM inhibitor in media
Outline: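 Neuro2A cells plated at 1.5 × 10^6 per well and transfected next day with mouse PREPL plasmid by lipofection. Two days later, medium replaced with medium containing test compound for 1.5 h. Cell-permeable FP-alkyne then added (10 μM final) for 1 h. Cells PBS-washed, scraped, lysed by 7 freeze-thaw cycles and spun at 20,000 x g. Lysate at 4 mg/ml clicked with rhodamine-azide/TCEP/ligand/CuSO4 for 1 h, then resolved by SDS-PAGE.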

PREPL [5] = target: T1, PREPL; assay: competitive gel-based ABPP in PREPL-spiked mouse brain proteome; assay type: biochemical; conditions: 50 μM inhibitor, brain proteome 1 mg/mL spiked with 40 nM PREPL, FP-Rh
Outline: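 Brain proteome diluted to 1 mg/mL in PBS pH 7.4 and spiked with recombinant His-tagged mouse PREPL (E. coli-expressed, Ni-IMAC purified), with Pluronic at 0.01% final. Test compound or DMSO preincubated 30 min at room temperature. FP-Rh at 0.5 μM final for 15 min, then SDS-loading-buffer quench. Samples run on 10% SDS-PAGE, scanned in-gel for fluorescence, and PREPL bands quantified for labeling extent.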

T1 sequence (Q8C167 88-725): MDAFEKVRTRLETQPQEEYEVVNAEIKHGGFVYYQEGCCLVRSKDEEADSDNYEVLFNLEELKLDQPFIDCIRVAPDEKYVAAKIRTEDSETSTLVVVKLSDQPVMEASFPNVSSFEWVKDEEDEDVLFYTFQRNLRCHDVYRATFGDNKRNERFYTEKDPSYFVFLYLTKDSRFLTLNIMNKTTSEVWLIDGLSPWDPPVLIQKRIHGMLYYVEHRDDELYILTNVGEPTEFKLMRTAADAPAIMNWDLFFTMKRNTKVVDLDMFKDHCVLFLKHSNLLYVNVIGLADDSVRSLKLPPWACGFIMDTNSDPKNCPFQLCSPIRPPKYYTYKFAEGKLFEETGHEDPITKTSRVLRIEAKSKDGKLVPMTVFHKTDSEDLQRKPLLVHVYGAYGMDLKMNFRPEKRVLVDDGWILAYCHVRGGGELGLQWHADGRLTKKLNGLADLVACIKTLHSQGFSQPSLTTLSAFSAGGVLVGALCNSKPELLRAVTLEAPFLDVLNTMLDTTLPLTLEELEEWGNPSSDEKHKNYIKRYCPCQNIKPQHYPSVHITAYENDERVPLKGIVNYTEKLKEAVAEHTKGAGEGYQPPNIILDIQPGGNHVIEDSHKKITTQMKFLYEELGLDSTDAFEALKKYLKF
PEP, sequence (Q9QUR6 whole entry): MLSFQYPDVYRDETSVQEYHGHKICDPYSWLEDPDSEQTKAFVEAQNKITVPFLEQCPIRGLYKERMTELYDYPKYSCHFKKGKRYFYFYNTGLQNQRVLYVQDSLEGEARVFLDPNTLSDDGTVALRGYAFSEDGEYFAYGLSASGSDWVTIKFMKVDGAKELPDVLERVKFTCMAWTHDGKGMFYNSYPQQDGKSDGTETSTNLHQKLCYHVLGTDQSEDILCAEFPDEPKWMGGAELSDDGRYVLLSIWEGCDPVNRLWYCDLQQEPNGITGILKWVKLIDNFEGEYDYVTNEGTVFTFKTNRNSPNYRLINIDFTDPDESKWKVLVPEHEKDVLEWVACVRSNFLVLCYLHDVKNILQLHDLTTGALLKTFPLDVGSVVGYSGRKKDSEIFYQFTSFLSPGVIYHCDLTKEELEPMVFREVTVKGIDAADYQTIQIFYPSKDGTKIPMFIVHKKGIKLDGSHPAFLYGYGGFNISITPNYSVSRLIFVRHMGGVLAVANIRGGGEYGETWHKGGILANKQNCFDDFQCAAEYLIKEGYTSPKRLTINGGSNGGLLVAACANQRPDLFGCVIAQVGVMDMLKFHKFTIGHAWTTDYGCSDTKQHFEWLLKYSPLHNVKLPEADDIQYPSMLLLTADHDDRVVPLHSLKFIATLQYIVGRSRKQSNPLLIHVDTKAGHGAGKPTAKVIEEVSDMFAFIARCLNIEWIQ

For `CC(C)Cc1[nH]c(=O)c(C#N)c2c1CCC2` [compound 8, 1-isobutyl-3-oxo-3,5,6,7-tetrahydro-2H-cyclopenta[c]pyridine-4-carbonitrile], the “crossreactivity against PEP” value (PEP) was “non-crossreactive”, the “inhibition of MUGB breakdown by PREPL” value (PREPL [1]) was “inhibited breakdown of MUGB by PREPL” and the IC50 (PREPL [2]) was 3 to 12 µM. For the same compound, the “presence in brain / crossing of blood-brain barrier” value [3] was “strong signal; also recorded: able to cross the blood-brain barrier”, the “inhibition of PREPL in cells (in situ)” value (PREPL [4]) was “able to cross the cell membrane and inhibit PREPL intracellularly; also recorded: lighter band on the gel” and the “inhibition of PREPL in complex (brain) proteome” value (PREPL [5]) was “able to inhibit PREPL in a complex proteome; also recorded: most potent carbonitrile inhibitor in the brain proteome ABPP assay; also recorded: selectively inhibit PREPL in brain proteomes”.
